The results in this text go back to ChEMBL document CHEMBL3232963, “Discovery of a potent and selective α3β4 nicotinic acetylcholine receptor antagonist from an α-conotoxin synthetic combinatorial library” (J Med Chem, 2014).

Active and inactive are the calls of the source. The calls are words filed in the database; no cut-off is given here. Bridge positions count the residues as written; N and C are the ends. Peptide text beside a SMILES is read from it.

Assay [1] deals with Neuronal acetylcholine receptor; alpha3/beta4 (Homo sapiens, UniProt P30926+P32297). Put plainly: Antagonist activity at alpha3beta4 nAChR (unknown origin). The class given is protein-complex assay. The method in brief:
(§1)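 Stably transfected HEK293 lines (KXα3β4R2, KXα3β2R2, KXα4β2R2; rat subunits) grown in DMEM/10% FBS with G-418, plated 24 h before assay. Cells washed with HBSS, peptide added, then membrane potential blue dye, 30 min at 37 °C. Fluorescence (ex 565/em 530 nm) read up to 60 s after epibatidine to 0.1 μM. IC50 from maximal responses across concentrations; n = 4.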

Assay [2] concerns the target Neuronal acetylcholine receptor; alpha3/beta4 (Rattus norvegicus) (UniProt P04757+P12392). Put plainly: Antagonist activity at rat alpha3beta4 nAChR expressed in HEK293 cells assessed as inhibition of epibatadine-induced effect at 10 uM after 30 mins by fluorescent membrane potential assay relative to mecamylamine. In kind it is cell-based. The method in brief: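 Rat α3β4 nAChR stably expressed in HEK293 cells; crude, SPE-desalted individual peptides tested at 10 μM in HBSS with membrane potential blue dye, 30 min at 37 °C. Fluorescence change read after epibatidine (0.1 μM). Percent inhibition set against 10 μM mecamylamine taken as 100%.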

The next assay has as its system HEK293. Put plainly: Selectivity ratio of IC50 for rat alpha3beta4 nAChR expressed in HEK293 cells to IC50 for rat alpha3beta2 nAChR expressed in HEK293 cells. In kind it is cell-based.
The target in assay [3] is Neuronal acetylcholine receptor; alpha3/beta2 (Rattus norvegicus, UniProt P04757+P12390). Put plainly: Antagonist activity at rat alpha3beta2 nAChR expressed in HEK293 cells assessed as inhibition of epibatadine-induced effect after 30 mins by fluorescent membrane potential assay. The class given is cell-based. The method in brief: as §1
Sequence of Neuronal acetylcholine receptor; alpha3/beta2 (P04757 whole entry): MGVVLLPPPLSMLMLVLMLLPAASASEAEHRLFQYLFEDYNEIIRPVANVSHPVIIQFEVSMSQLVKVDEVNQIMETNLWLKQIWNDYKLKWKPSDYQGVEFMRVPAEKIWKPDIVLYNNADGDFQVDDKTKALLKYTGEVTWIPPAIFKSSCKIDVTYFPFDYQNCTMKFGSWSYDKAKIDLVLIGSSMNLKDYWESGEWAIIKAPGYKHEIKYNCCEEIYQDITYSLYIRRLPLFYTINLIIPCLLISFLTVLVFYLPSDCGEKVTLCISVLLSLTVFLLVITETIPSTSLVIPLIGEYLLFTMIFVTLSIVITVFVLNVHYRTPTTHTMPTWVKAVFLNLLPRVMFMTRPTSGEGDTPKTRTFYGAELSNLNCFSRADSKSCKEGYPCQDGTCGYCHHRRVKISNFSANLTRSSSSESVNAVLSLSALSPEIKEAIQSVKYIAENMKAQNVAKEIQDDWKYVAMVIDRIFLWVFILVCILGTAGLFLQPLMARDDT
Sequence of Neuronal acetylcholine receptor; alpha3/beta2 (P12390 whole entry): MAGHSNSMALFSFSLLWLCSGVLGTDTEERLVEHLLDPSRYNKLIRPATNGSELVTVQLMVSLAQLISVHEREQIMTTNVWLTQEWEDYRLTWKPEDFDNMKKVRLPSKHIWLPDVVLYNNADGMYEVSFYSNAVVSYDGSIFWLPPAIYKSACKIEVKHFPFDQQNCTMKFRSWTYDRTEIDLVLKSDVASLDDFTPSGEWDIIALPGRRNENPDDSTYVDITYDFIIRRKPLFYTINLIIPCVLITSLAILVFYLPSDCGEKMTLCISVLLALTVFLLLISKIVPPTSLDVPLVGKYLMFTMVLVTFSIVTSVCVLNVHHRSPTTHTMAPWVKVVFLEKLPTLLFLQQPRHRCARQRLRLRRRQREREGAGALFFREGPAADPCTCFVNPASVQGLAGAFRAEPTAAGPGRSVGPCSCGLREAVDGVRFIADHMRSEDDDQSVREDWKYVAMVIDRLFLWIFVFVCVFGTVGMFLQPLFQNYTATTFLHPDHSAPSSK
Assay [4] concerns the target T1, Neuronal acetylcholine receptor; alpha3/beta4 (Rattus norvegicus, UniProt P04757+P12392). Put plainly: Displacement of [3H]epibatadine from rat alpha3beta4 nAChR expressed in HEK293 cells after 2 hrs by betaplate counting analysis. The class given is cell-based. An outline of the steps: (§2)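 Membranes from HEK293 cells stably expressing α3β4 or α4β2 nAChR, homogenised in 50 mM Tris pH 7.4 and washed by centrifugation. Incubated 2 h at room temperature with peptide and 0.31 nM [3H]epibatidine; filtered on PEI-soaked glass fibre, counted. Nonspecific binding with 0.1 μM unlabeled epibatidine. Ki by Cheng–Prusoff from IC50.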
(Loss of bound radioactivity is the signal in a displacement assay; it reports binding, not function.)

Assay [5] deals with T1, Neuronal acetylcholine receptor; alpha3/beta4. Put plainly: Antagonist activity at rat alpha3beta4 nAChR expressed in HEK293 cells assessed as inhibition of epibatadine-induced effect after 30 mins by fluorescent membrane potential assay. The class given is cell-based. An outline of the steps: as §1
Assay [6] deals with Neuronal acetylcholine receptor; alpha4/beta2 (Rattus norvegicus, UniProt P09483+P12390). Put plainly: Antagonist activity at rat alpha4beta2 nAChR expressed in HEK293 cells assessed as inhibition of epibatadine-induced effect after 30 mins by fluorescent membrane potential assay. The class given is cell-based. The method in brief: as §1
Sequence of Neuronal acetylcholine receptor; alpha4/beta2 (P09483 whole entry): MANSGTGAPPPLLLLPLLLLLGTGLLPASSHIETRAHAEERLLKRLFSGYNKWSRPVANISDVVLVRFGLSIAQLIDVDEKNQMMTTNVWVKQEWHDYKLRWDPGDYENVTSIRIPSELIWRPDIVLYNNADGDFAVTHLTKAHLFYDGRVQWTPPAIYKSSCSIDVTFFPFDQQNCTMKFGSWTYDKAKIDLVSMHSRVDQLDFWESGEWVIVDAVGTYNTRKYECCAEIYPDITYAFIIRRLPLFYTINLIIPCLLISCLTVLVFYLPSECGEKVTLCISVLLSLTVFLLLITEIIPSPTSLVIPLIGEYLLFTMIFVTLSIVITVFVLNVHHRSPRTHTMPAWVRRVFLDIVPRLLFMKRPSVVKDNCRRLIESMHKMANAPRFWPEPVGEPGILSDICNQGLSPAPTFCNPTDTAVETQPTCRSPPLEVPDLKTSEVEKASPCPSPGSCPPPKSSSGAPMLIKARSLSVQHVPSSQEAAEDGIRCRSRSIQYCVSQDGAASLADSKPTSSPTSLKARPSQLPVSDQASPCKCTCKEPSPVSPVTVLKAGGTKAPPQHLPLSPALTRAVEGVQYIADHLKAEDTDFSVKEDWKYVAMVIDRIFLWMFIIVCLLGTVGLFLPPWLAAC
Sequence of Neuronal acetylcholine receptor; alpha4/beta2 (P12390 whole entry): as the sequence (P12390 whole entry) above
Assay [7] has as its target T1, Neuronal acetylcholine receptor; alpha3/beta4. Put plainly: Inhibition of rat alpha3beta4 nAChR expressed in Xenopus laevis oocytes by voltage clamp technique. The class given is cell-based. An outline of the steps:
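Oocytes expressing α3 chimera/β4 nAChR, voltage-clamped at ~22 °C. Concentrations below 1 μM perfused, with 1 s ACh pulses every 1 min; 1 μM and above given as a 5 min static bath. Lowest concentration tested 10 nM. IC50 from a concentration–response curve with top and bottom fixed at 100 and 0; n = 3–5 oocytes per concentration.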

For assay [8], the target named is Neuronal acetylcholine receptor; alpha4/beta2 (Rattus norvegicus) (UniProt P09483+P12390). Put plainly: Displacement of [3H]epibatadine from rat alpha4beta2 nAChR expressed in HEK293 cells up to 10 uM after 2 hrs by betaplate counting analysis. The class given is cell-based. The method in brief:
as §2

T1 sequence (P04757 whole entry): as the sequence (P04757 whole entry) above
T1 sequence (P12392 whole entry): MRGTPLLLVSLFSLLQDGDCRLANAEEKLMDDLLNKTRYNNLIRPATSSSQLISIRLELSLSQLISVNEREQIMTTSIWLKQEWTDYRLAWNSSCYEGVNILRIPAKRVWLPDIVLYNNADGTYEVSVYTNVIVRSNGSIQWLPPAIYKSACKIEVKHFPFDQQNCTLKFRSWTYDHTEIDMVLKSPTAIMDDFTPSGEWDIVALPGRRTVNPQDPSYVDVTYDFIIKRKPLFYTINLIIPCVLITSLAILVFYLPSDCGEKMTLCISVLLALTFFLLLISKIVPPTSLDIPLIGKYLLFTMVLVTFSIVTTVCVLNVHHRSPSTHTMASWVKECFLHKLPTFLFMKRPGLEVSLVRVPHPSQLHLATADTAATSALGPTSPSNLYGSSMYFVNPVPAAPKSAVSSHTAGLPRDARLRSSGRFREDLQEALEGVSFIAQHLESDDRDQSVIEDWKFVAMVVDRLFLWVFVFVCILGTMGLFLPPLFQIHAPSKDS
Sequence of Neuronal acetylcholine receptor; alpha3/beta4 (Homo sapiens, UniProt P30926+P32297) (P30926 whole entry): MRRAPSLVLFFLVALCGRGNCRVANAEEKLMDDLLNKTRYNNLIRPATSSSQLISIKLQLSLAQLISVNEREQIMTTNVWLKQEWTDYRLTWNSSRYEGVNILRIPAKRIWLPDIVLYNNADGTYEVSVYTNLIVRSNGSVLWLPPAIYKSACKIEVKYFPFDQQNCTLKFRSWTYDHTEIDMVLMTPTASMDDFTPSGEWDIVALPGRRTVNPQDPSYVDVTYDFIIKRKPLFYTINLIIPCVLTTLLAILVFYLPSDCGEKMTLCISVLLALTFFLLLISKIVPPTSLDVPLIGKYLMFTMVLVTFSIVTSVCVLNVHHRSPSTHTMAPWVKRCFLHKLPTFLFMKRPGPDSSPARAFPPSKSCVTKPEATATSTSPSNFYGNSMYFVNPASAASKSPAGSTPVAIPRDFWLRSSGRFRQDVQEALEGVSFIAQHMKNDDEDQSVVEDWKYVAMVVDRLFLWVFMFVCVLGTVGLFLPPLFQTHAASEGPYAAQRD
Sequence of Neuronal acetylcholine receptor; alpha3/beta4 (Homo sapiens, UniProt P30926+P32297) (P32297 whole entry): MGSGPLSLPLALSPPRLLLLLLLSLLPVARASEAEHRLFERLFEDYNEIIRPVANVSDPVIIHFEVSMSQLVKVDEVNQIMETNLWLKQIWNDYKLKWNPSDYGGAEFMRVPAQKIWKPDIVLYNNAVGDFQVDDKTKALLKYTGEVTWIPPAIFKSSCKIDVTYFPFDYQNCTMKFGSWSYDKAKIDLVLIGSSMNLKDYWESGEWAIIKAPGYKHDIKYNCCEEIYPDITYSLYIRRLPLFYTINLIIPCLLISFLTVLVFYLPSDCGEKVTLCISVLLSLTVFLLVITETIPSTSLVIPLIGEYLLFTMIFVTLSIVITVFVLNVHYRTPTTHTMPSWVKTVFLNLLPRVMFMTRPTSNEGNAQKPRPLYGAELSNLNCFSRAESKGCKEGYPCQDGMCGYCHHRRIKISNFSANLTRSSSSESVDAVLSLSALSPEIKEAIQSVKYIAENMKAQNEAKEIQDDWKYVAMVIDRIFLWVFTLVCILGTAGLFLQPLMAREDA

Regarding `CC[C@H](C)[C@@H]1NC(=O)[C@H](Cc2cnc[nH]2)NC(=O)[C@@H]2CCCN2C(=O)[C@H](CC(N)=O)NC(=O)[C@H](CC(N)=O)NC(=O)[C@H](C(C)C)NC(=O)[C@H](CC(N)=O)NC(=O)[C@@H]2CSSC[C@H](NC(=O)CN)C(=O)N[C@@H](CSSC[C@@H](C(=O)O)NC1=O)C(=O)N[C@@H](CO)C(=O)N[C@@H](Cc1cnc[nH]1)C(=O)N1CCC[C@H]1C(=O)N[C@@H](C)C(=O)N2` (H-GCCSHPACNVNNPHIC-OH; disulfide 2-8, 3-16), the IC50 in assay [1] is 97 nM.

Turning to `CC(C)C[C@@H]1NC(=O)[C@H](C(C)C)NC(=O)[C@H](C)NC(=O)[C@@H]2CSSC[C@H](NC(=O)CN)C(=O)N[C@@H](CSSC[C@@H](C(=O)O)NC(=O)[C@H](Cc3ccc(O)cc3)NC1=O)C(=O)N[C@@H](CO)C(=O)N[C@@H]([C@H](C)O)C(=O)N1CCC[C@H]1C(=O)N1CCC[C@H]1C(=O)N2`, in assay [2], the inhibition was found to be 94.4%. Moreover, in the assay with HEK293, the Ratio IC50 was found to be 10. In addition, the 50% inhibitory concentration (IC50) in [3] is 26 nM; in assay [5] it was 265 nM; in assay [6] it was more than 10000 nM; in [7], 27.7 nM. In assay [4], this compound had a Ki of 851 nM. Also, the result in assay [8] was inactive.

`C[C@@H]1NC(=O)[C@H](Cc2ccccc2)NC(=O)[C@@H]2CSSC[C@H](NC(=O)CN)C(=O)N[C@@H](CSSC[C@@H](C(=O)O)NC(=O)[C@H](CC(=O)O)NC(=O)[C@@H]3CCCN3C(=O)[C@H](CC(N)=O)NC(=O)[C@H]([C@@H](C)O)NC1=O)C(=O)N[C@@H](CO)C(=O)N[C@@H](Cc1ccc(O)cc1)C(=O)N1CCC[C@H]1C(=O)N1CCC[C@H]1C(=O)N2` showed an IC50 in [7] of 770 nM.

`CC(C)C[C@@H]1NC(=O)[C@H](CCC(=O)O)NC(=O)[C@@H]2CCCN2C(=O)[C@H](Cc2cnc[nH]2)NC(=O)[C@H](CC(N)=O)NC(=O)[C@H](C(C)C)NC(=O)[C@H](CO)NC(=O)[C@@H]2CSSC[C@H](NC(=O)CN)C(=O)N[C@@H](CSSC[C@@H](C(=O)O)NC1=O)C(=O)N[C@@H](CO)C(=O)N[C@@H](Cc1cnc[nH]1)C(=O)N1CCC[C@H]1C(=O)N[C@@H](C)C(=O)N2` (H-GCCSHPACSVNHPELC-OH; disulfide 2-8, 3-16) gave a half-maximal inhibitory concentration (IC50) in [7] of 480 nM.

For orientation: IC50 means the concentration that gives 50% inhibition. In general, inhibition refers to the drop in the measured response relative to a control, in per cent. Broadly, the Ki is a measure of affinity in units of concentration, obtained from inhibition or displacement. Low readings indicate higher affinity, high ones lower affinity.
